Screening results: PubChem, Sanford-Burnham Center for Chemical Genomics
In the library only some 3.9% were active in any assay of this set; here they are far more common.
tim10-1 inh = inhibits growth of tim10-1 mutant yeast; inhibition, % at 20 µM; AID 463190; hit rate 2.2% among 330,000; S. cerevisiae tim10-1 ts strain growth, BacTiter-Glo, 24 h;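 active = inhibition of at least 40%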;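 note: mutant grown at 25 °C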
TIM10 inh = growth inhibitors of TIM10 yeast strain; S. cerevisiae TIM10 strain growth, BacTiter-Glo luminescence, 24 h; inhibition, % at 10 µM; hit rate 1.4% among 330,000;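 active = inhibition of 40% or more at the single tested concentration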;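 note: wild-type TIM10 isogenic control strain grown at permissive 25 °C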
XBP1 UPR activ = adaptive UPR (XBP1) activation; CHO-XBP1 luciferase reporter, IRE1-XBP1 UPR activation, luminescence; percent of tunicamycin response, DMSO as zero; activation, % at 20 µM; hit rate 0.33% among 330,000; AID 463104;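 active = versus positive control, 20 µM dose yields 30% or more activation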
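Material – CHO cell line with stable XBP1 luciferase reporter · Buffer or medium – F12 plus 10% FBS · Compound – single point, 20 µM final compound, 1% DMSO · Schedule – 16-18 h cell attachment at 37 °C, then 6 h compound exposure · Signal – Steady-Glo luminescence read · Benchmarks – high control tunicamycin 10 µg/mL final, low control DMSO vehicle only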
tim23-1 inh = inhibits growth of tim23-1 mutant yeast; S. cerevisiae tim23-1 growth, BacTiter-Glo luminescence, 24 h; inhibition, % at 20 µM; hit rate 1.3% among 330,000; AID 463212;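 active = growth inhibition of the mutant yeast at or above 50%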;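 note: temperature-sensitive mutant grown at 25 °C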
UPR CHOP act = apoptotic UPR (CHOP) activation | CHO-CHOP luciferase reporter, luminescence; percent of tunicamycin response over DMSO baseline | activation, % at 10 µM | hit rate 0.34% among 330,000;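 active = at 10 µM dose, activation of 40% or more, normalized to positive control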
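Material: CHO-CHOP cells, stable luciferase reporter of PERK-eIF2a-CHOP signalling; quantity: 500 reporter cells seeded per well; buffer or medium: F12 medium containing 10% fetal bovine serum; compound: one dose, 10 µM in 0.5% DMSO; incubation: 6 h compound treatment, 37 °C; measured by: Steady-Glo luciferase luminescence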
CHOP UPR conf = confirmation of apoptotic unfolded protein response (CHOP) activators | AID 463112 | CHO-CHOP cells, CHOP-luciferase reporter luminescence; percent of tunicamycin response, DMSO as zero | shares compounds with UPR CHOP act | hit rate 64% among 1,000 | activation, % at 10 µM; in the data active = activation above about 33%
XBP1 UPR conf = confirmation of adaptive unfolded protein response (XBP1) activators; shares compounds with XBP1 UPR activ; CHO-XBP1 IRE1-XBP1 luciferase reporter, luminescence; activation, % at 20 µM; hit rate 63% among 1,000;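 active = reporter signal at least 30% of the positive control's activation in two or more of four replicate wells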
tim10-1 confirm = confirmation of tim10-1 mutant yeast growth inhibitors; shares compounds with tim10-1 inh; S. cerevisiae tim10-1 ts strain growth, BacTiter-Glo, 24 h; inhibition, % at 20 µM; hit rate 56% among 7,400;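 active = inhibition of yeast growth at or above a set limit in either of two repeat tests at 20 µM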;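 note: tim10-1 mutant grown at permissive 25 °C to find synthetic lethal compounds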
tim10 confirm = confirmation of TIM10 yeast growth inhibitors. hit rate 63% among 4,600. inhibition, % at 10 µM. shares compounds with TIM10 inh. S. cerevisiae tim10 strain growth, BacTiter-Glo luminescence, 24 h;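 active = inhibition of yeast growth at or above a set limit in either of two replicates at 10 µM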; note: this counterscreen used the strain with wild-type TIM10
Hits are given with their value; i = inactive; nt = no result shown.

SMILES	tim10-1 inh	TIM10 inh	XBP1 UPR activ	tim23-1 inh	UPR CHOP act	CHOP UPR conf	tim10-1 confirm	others
O=C(CSc1ccc2nnc(-c3ccc(Cl)cc3)n2n1)N1CCCc2ccccc21	i	i	50	i	i	nt	nt	XBP1 UPR conf=i
COc1ccc(-c2cc(C#N)nc(Cl)n2)cc1	i	i	30	i	i	nt	nt	XBP1 UPR conf=i
N#Cc1c(N2CCCC(O)C2)nc(N)c2c(N)nc3c(c12)CC(=O)N3C12CC3CC(CC(C3)C1)C2 (configuration not stated)	50	i	i	i	46	i	33
O=C(N[C@@H]1C/C=C\C[C@H](CC(=O)N(CCO)Cc2ccccc2)C(=O)N[C@@H](Cc2ccccc2)COC1=O)OCC1c2ccccc2-c2ccccc21	i	i	50	i	i	nt	nt	XBP1 UPR conf=i
CCC[C@@H](CNC)NC[C@H](Cc1ccccc1)NCCCCc1ccccc1	i	i	46	i	i	nt	nt	XBP1 UPR conf=i
O=C(N=C1SCC(=O)N1c1ccccc1Cl)c1ccco1	i	i	i	i	i	nt	nt
Cc1ccc(/C=C2\CCC3=C2OC(N)=C(C#N)C3c2ccc(C)cc2)cc1 (configuration not stated)	46	i	i	i	92	81	34
CCOc1ccc(N(C)S(=O)(=O)c2cc(-c3cc(C)no3)ccc2OC)cc1	i	i	i	i	i	nt	nt
O=C(NCc1ccccc1)C1CCC(=O)N(CCCN2CCCC2=O)C1 (configuration not stated)	i	i	i	i	i	nt	nt
O=C(c1ccc(NS(=O)(=O)c2ccc(Cl)c(Cl)c2)cc1)N1CCOCC1	i	i	i	i	i	nt	nt
CC(=O)NC(=S)Nc1ccc(NC(=O)COc2ccc(Cl)cc2Cl)cc1	i	i	i	i	i	nt	nt
O=C(Nc1cccc([N+](=O)[O-])c1)c1ccc2c(c1)C(=O)N(c1ccccn1)C2=O	i	i	i	i	i	nt	nt
O=C(c1ccc([N+](=O)[O-])o1)N1CCN(c2nc3c(F)cc(F)cc3s2)CC1	i	i	i	i	i	nt	nt
Cc1ccccc1/C=C/C(=O)c1ccc([N+](=O)[O-])o1	67	i	i	i	112	68	71
Cc1cccnc1CCNCc1c(C(=O)N2C[C@@H](C)O[C@@H](C)C2)nc2ccc(Cl)cn12	i	i	i	i	i	nt	nt
COc1ccc(C(=O)C(CN2CCCC2)c2ccccc2)cc1 (configuration not stated)	45	i	i	i	66	39	43
NC(=O)c1ccsc1NC(=O)CCS(=O)(=O)c1ccccc1	i	i	i	i	i	nt	nt
COc1ccccc1N1C(=O)C=C(Sc2nc(C)cc(C)n2)C1=O	i	42	i	i	62	56	nt	tim10 confirm=45
COc1cc(-c2ccc3oc(-c4ccsc4)cc3c2)cc(OC)c1OC	i	i	61	i	i	nt	nt	XBP1 UPR conf=32
CCC(C)(C)C1CCC2(CC1)NC(=O)N(CC(=O)N1CCN(S(=O)(=O)c3cc(C)ccc3C)CC1)C2=O (configuration not stated)	i	i	81	i	i	nt	nt	XBP1 UPR conf=107
O=C(Nc1cccc(N2C(=O)C=CC2=O)c1)c1cccs1	63	i	i	i	124	i	57
O=C(CN1CCCCC1)Nc1c2c(nc3ccccc13)N(c1ccccc1)CC2	i	i	56	i	i	nt	nt	XBP1 UPR conf=i
Cc1ccc2cc(C3C(C#N)=C(N)Oc4c3ccc3cccnc43)c(=O)[nH]c2c1 (configuration not stated)	i	i	i	i	i	nt	nt
COc1cccc(-c2c(NC(=O)c3ccco3)oc3ccccc3c2=O)c1	i	i	i	i	i	nt	nt
Cc1ccc(-n2nnnc2SCc2ccccn2)cc1C	i	i	i	i	i	nt	nt
SMILES	tim10-1 inh	TIM10 inh	XBP1 UPR activ	tim23-1 inh	UPR CHOP act	CHOP UPR conf	tim10-1 confirm	others
CCOC(=O)N1CCN(Cc2cc(Cl)c3cccnc3c2O)CC1	47	i	i	i	105	116	i
CCOC(=O)c1c(C)n(C)c2ccc(O)c(CN3CCN(C)CC3)c12	i	i	i	i	i	nt	nt
COc1cccc(-c2c(-c3cc(OC)cc(OC)c3)n(C)c3ccc(-c4cnc(N5CCOCC5)nc4)cc23)c1	i	i	124	i	104	i	nt	XBP1 UPR conf=93
CCOC(=O)c1ccc(N2C(=O)C=CC2=O)cc1	82	i	i	i	47	33	92
COc1c2ccoc2nc2c(OC)c(OC[C@@H](O)C(C)(C)O)ccc12	i	i	i	i	i	nt	nt
C[C@H](CO)N1C[C@H](C)[C@@H](CN(C)Cc2ccc(C(=O)O)cc2)Oc2c(cccc2N(C)C)C1=O	i	i	i	i	i	nt	nt
Nc1cc(-c2ccc(Br)cc2)nc2cc(-c3ccccc3)nn12	i	i	i	i	i	nt	nt
Cc1ccc(NCc2ccccc2F)cc1	i	i	i	i	i	nt	nt
COc1cc(/C=C/C(=O)N2C(=O)c3cccc(N)c3C2=O)cc(OC)c1OC	43	i	i	i	68	53	i
COc1ccc(C(=O)C(CN2CCOCC2)c2ccccc2)cc1 (configuration not stated)	55	48	i	i	46	36	54	tim10 confirm=66
O=C(CCN1C(=O)/C(=C/c2cccs2)SC1=S)N1CCCCC1	42	i	i	i	40	i	i
O=C(/C=C/c1ccc(F)cc1)N1CCN(c2ncccn2)CC1	i	i	i	i	i	nt	nt
O=C(NC(=S)Nc1cc(-c2nc3ccccc3[nH]2)ccc1Cl)c1ccc2c(c1)OCO2	i	i	96	i	i	nt	nt	XBP1 UPR conf=164
O=C(O)CCN1C(=O)/C(=C\c2ccncc2)SC1=S	i	i	i	i	i	nt	nt
O=C(CCN1C(=O)c2ccccc2C1=O)NC(=S)Nc1ccccc1	i	i	i	i	i	nt	nt
CCc1cc(-c2nc(N)ncc2-c2csc(C)n2)c(O)cc1OC	i	i	i	i	i	nt	nt
Cn1c2ccccc2c(=O)c2c(=O)n(-c3ccccc3)c(-c3ccc(C(C)(C)C)cc3)nc21	48	82	i	i	59	i	i	tim10 confirm=i
Cc1ccccc1/C=N/Nc1nc2ccccc2[nH]1	i	i	i	i	i	nt	nt
N#C/C(=C/c1ccc(N2CCCCCC2)o1)c1ccc(Cl)cc1	47	i	i	i	92	i	i
Cc1cccc(/C=C/C(=O)c2ccc([N+](=O)[O-])o2)c1	53.1	88.8	i	i	216.8	142.5	i	tim10 confirm=97.5
